Series [1] concerns the target T1, Fibroblast growth factor 14 (Homo sapiens) (UniProt Q92915).
T1 sequence (whole entry): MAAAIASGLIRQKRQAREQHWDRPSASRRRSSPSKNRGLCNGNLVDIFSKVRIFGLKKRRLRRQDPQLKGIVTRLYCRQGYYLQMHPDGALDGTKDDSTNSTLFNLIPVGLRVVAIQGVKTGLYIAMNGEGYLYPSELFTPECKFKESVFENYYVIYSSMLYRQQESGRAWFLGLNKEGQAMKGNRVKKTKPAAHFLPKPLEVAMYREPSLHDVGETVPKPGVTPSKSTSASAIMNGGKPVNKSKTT
As to the kind of experiment: Binding affinity to human recombinant FGF14 expressed in Escherichia coli BL21 assessed as assessed as induction of protein denaturation by measuring change in melting temperature at 50 uM by fluorescent dye based thermal shift assay. As to conditions: filed as modulator.

The subject of series [2] is HEK293. As to the kind of experiment: Cytotoxicity against HEK293 cells assessed as reduction in cell viability measured after 18 hrs by celltiter-blue assay. As to conditions: human, hek293, 18 h.
In series [3] the target is T1, Fibroblast growth factor 14 (Homo sapiens). As to the kind of experiment: Binding affinity to human recombinant FGF14 expressed in Escherichia coli BL21 assessed as association rate constant by SPR analysis. Particulars: filed as modulator. The method, boiled down:
(§1)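 Biacore T100 runs with FGF14 (17,896 RU) or Nav1.6 C-tail (6,800 RU) amine-coupled on CM5 at pH 5.5. Compounds at 0.195–200 μM in PBS, 0.005% Tween-20, 2% DMSO; 50 μL/min at 25 °C. 120 s association, 150 s dissociation, DMSO calibration, blank subtraction. Rates from a Langmuir 1:1 fit; KD averages the kinetic and steady-state values. At least duplicate experiments.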
A general note: Surface plasmon resonance follows binding to a sensor surface in real time, without labels.

A short description of series [4]: Modulation of recombinant human FGF141b (1 to 252 residues)-recombinant human Nav1.6 C-terminal tail (1763 to 1976 residues) protein-protein interaction expressed in HEK293 cells measured at 2 mins interval for 20 mins by split-luciferase complementation assay. The format is cell-based. The method, boiled down: (§2)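 Double-stable HEK293 line expressing CLuc-FGF14 and CD4-Nav1.6-C-tail-NLuc, kept on G418 and puromycin. Cells seeded for 24 h, then given compound for 1 h in serum-free, phenol red-free DMEM/F12 with a final 0.5% DMSO: 50 μM for screening, 0.25–100 μM over eight concentrations for dose-response; n = 4. D-luciferin added and read every 2 min for 20 min at 37 °C. Peak luminescence expressed as percent of per-plate DMSO mean (n = 32). IC50 from four-parameter nonlinear fit. At least 3 experiments.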

Series [5] addresses T1, Fibroblast growth factor 14 (Homo sapiens). Nature of the series: Binding affinity to human recombinant FGF14 expressed in Escherichia coli BL21 assessed as dissociation rate constant by SPR analysis. Particulars: filed as modulator. In outline: as §1
In series [6] the test system is HEK293. As to the kind of experiment: Inhibition of full-length Photinus pyralis luciferase transfected in HEK293 cells at 25 uM incubated for 1 hrs by split-luciferase complementation assay. The class given is cell-based. The method, boiled down: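 HEK293 cells transfected with full-length Photinus pyralis luciferase, then treated 1 h with 25 μM compound (n = 4) or 0.5% DMSO (n = 32). Luminescence read after D-luciferin addition, as in the LCA, normalized to per-plate DMSO controls. One-way ANOVA with Dunnett's test.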

Series [7] deals with HEK293. Nature of the series: Modulation of recombinant human FGF141b (1 to 252 residues)-recombinant human Nav1.6 C-terminal tail (1763 to 1976 residues) protein-protein interaction expressed in HEK293 cells measured at 2 mins interval for 20 mins by split-luciferase complementation assay relative to control. As to conditions: filed as modulator, time min 2-20. The format is cell-based. The method, boiled down: as §2

Series [8] addresses T2, Sodium channel protein type 8 subunit alpha (Homo sapiens, UniProt Q9UQD0). Nature of the series: Binding affinity to human recombinant Nav1.6 C-terminal domain expressed in Escherichia coli BL21 assessed as assessed as induction of protein denaturation by measuring change in melting temperature at 10 uM by fluorescent dye based thermal shift assay. Particulars: filed as modulator, dose 50.0 µM.
Target sequence in this assay (Q9UQD0 whole entry, looked up, the tested form may be a part): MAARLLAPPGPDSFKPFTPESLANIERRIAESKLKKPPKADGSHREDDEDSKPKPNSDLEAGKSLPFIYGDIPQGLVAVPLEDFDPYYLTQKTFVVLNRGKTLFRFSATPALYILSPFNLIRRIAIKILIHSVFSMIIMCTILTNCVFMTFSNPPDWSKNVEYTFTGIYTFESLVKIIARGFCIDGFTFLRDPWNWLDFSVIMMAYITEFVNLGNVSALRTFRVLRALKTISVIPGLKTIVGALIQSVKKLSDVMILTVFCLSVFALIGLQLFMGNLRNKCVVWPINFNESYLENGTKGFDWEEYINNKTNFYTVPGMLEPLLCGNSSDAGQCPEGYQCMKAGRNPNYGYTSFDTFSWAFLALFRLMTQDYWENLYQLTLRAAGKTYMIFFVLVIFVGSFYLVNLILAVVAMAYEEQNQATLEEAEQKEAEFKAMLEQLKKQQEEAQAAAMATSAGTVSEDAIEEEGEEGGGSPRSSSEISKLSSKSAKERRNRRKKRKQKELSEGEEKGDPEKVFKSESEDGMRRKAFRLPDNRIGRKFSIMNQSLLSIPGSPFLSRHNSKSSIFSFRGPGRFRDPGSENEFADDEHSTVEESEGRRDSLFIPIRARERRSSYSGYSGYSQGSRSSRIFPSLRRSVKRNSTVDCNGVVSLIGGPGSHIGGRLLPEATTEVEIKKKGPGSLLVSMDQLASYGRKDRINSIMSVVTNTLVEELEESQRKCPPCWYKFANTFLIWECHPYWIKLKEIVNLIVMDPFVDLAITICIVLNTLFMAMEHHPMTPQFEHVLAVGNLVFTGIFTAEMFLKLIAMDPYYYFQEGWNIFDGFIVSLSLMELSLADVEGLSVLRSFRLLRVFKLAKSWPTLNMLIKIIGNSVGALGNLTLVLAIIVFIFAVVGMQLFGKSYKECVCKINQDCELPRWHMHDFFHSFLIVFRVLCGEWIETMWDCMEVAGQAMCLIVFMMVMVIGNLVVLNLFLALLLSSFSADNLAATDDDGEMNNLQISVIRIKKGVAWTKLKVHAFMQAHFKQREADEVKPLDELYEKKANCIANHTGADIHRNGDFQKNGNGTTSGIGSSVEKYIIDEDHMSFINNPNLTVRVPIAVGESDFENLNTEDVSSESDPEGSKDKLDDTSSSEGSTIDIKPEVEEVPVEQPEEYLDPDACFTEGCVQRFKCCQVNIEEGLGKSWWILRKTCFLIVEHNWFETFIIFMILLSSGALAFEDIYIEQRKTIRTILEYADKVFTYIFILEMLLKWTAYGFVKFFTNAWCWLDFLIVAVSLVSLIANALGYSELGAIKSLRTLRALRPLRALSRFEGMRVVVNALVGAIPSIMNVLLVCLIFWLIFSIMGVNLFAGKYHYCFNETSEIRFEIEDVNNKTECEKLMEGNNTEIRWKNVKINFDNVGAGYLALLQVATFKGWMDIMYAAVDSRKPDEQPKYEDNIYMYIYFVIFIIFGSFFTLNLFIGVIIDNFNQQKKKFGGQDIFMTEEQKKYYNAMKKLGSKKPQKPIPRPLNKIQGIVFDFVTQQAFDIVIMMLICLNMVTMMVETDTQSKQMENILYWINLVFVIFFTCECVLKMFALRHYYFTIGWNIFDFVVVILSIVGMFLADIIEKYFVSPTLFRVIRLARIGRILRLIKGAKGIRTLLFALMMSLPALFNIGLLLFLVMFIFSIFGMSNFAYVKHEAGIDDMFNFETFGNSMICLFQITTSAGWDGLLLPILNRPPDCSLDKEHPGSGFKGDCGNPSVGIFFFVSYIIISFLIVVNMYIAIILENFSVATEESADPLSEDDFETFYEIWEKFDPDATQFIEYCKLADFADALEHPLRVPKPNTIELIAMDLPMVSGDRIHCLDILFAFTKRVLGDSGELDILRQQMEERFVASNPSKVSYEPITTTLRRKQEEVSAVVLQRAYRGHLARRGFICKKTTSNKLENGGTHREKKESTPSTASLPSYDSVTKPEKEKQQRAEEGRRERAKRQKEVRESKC

Series [9] relates to HEK293. As to the kind of experiment: Modulation of recombinant human FGF141b (1 to 252 residues)-recombinant human Nav1.6 C-terminal tail (1763 to 1976 residues) protein-protein interaction expressed in HEK293 cells assessed as relative luminescence value at 50 uM measured at 2 mins interval for 20 mins by split-luciferase complementation assay relative to control. The format is cell-based. Particulars: filed as modulator, time min 2-20. The method, boiled down: as §2

In series [10] the target is T2, Sodium channel protein type 8 subunit alpha. As to the kind of experiment: Binding affinity to human recombinant Nav1.6 C-terminal domain expressed in Escherichia coli BL21 assessed as association rate constant by SPR analysis. As to conditions: filed as modulator. The method, boiled down: as §1
Target sequence in this assay (Q9UQD0 whole entry, looked up, the tested form may be a part): as above
Series [11] has the same target. As to the kind of experiment: Binding affinity to human recombinant Nav1.6 C-terminal domain expressed in Escherichia coli BL21 assessed as dissociation rate constant by SPR analysis. Particulars: filed as modulator. In outline: as §1
Target sequence in this assay (Q9UQD0 whole entry, looked up, the tested form may be a part): as above
Series [12] deals with T3, Fibroblast growth factor 14 (Homo sapiens, UniProt Q92915).
T3 sequence (Q92915 whole entry): T1 sequence (whole entry)
As to the kind of experiment: Binding affinity to human recombinant FGF14 expressed in Escherichia coli BL21 assessed as dissociation constant by SPR analysis. The method, boiled down: as §1

The target of series [13] is T2, Sodium channel protein type 8 subunit alpha. Nature of the series: Binding affinity to human recombinant Nav1.6 C-terminal domain expressed in Escherichia coli BL21 assessed as dissociation constant by SPR analysis. The method, boiled down: as §1
Target sequence in this assay (Q9UQD0 whole entry, the tested form may be a part): as the sequence (Q9UQD0 whole entry, looked up, the tested form may be a part) above

Active and inactive are the calls of the source. No cut-off for these calls is given here. Residues, ends and D or L forms follow the SMILES beside them. *: point of attachment. Adamantane1carbonyl = O=C(C12CC3CC(CC(C3)C1)C2)*; Pyrrolidide = C1CCN(*)C1; Cbz = O=C(OCc1ccccc1)*; OcHex = C1CCC(O*)CC1; OtBu = CC(C)(C)O*; OAll = C=CCO*; OPr = CCCO*

For the molecule `C=CCOC(=O)[C@@H](NC(=O)[C@H](CCC(=O)OC(C)(C)C)NC(=O)[C@H](CC(C)C)NC(=O)[C@@H]1CCCN1C(=O)C12CC3CC(CC(C3)C1)C2)C(C)C` (Adamantane1carbonyl-PLE(OtBu)V-OAll), the thermal shift (ΔTm) (as a rule, the shift of the melting midpoint relative to a reference) in series [1] is -4.55 °C; in series [8], 0.04 °C. Further, the Activity result is “Non-Toxic” in the series with HEK293 [2] and 5% with HEK293 [9]. Besides, the K in series [3] is 1.79 10^4/M/s; in [5], 9.32 10^-3/s; in [10], 6.16 10^6/M/s; in [11], 2.73 10^-3/s. Besides, the IC50 – broadly, the concentration that inhibits the measured activity by half – in series [4] was found to be 11.5 µM. For the same molecule, in the series on HEK293 [6], the inhibition result is “inactive”. In the series on HEK293 [7], the Efficacy worked out at 95.5%. Moreover, the Kd (commonly a measure of binding affinity in units of concentration) is 1.31 µM in [12] and over 200 µM in series [13].

Take `CCOC(=O)[C@@H](NC(=O)[C@H](CCC(=O)OC(C)(C)C)NC(=O)[C@H](CC(C)C)NC(=O)[C@@H]1CCCN1C(=O)C12CC3CC(CC(C3)C1)C2)C(C)C` (Adamantane1carbonyl-PLE(OtBu)V-OEt): the K is 2.17 10^2/M/s in [3], 2.05 10^-2/s in series [5], 2.64 10^3/M/s in series [10] and 1.22 10^-2/s in series [11]. Further, the IC50 in series [4] stood at 13.3 µM. Besides, the Efficacy with HEK293 [7] is 82.3%. Besides, the results for the Kd in series [12] and in series [13] were 9.47 µM and 67.3 µM, respectively.

On to `CCCOC(=O)[C@@H](NC(=O)[C@H](CCC(=O)OC(C)(C)C)NC(=O)[C@H](CC(C)C)NC(=O)[C@@H]1CCCN1C(=O)C12CC3CC(CC(C3)C1)C2)C(C)C` (Adamantane1carbonyl-PLE(OtBu)V-OPr), for which the K was 2.89 10^2/M/s in series [3], 2.04 10^-2/s in series [5], 3.4 10^2/M/s in series [10] and 4.92 10^-2/s in series [11]. For the same molecule, the IC50 in series [4] is 22.5 µM. In the series on HEK293 [7], the Efficacy was determined as 83.3%. Also, the equilibrium dissociation constant (Kd) in [12] worked out at 11.4 µM; in series [13], 90.1 µM.

On to `CC(C)C[C@H](NC(=O)[C@@H]1CCCN1C(=O)C12CC3CC(CC(C3)C1)C2)C(=O)N[C@@H](CCC(=O)OC(C)(C)C)C(=O)N[C@H](C(=O)OC1CCCCC1)C(C)C` (Adamantane1carbonyl-PLE(OtBu)V-OcHex), for which the ΔTm in series [1] was -2.21 °C; in series [8], 0.43 °C. The figures for the Activity result in the series with HEK293 [2] and with HEK293 [9] were “Non-Toxic” and 43.4%, respectively. Also, the K was 7.35 10^3/M/s in series [3], 1.39 10^-2/s in series [5], 7.16 10^5/M/s in series [10] and 1.7 10^-4/s in series [11]. Moreover, the IC50 in series [4] is 35.3 µM. The inhibition result with HEK293 [6] is “inactive”. The Efficacy with HEK293 [7] was 69.9%. Besides, the Kd in series [12] is 7.02 µM; in [13] it was over 200 µM.

Turning to `CC(C)C[C@H](NC(=O)[C@@H]1CCCN1C(=O)C12CC3CC(CC(C3)C1)C2)C(=O)N[C@@H](CCC(=O)OC(C)(C)C)C(=O)N[C@H](C(=O)OC(C)(C)C)C(C)C` (Adamantane1carbonyl-PLE(OtBu)V-OtBu), the ΔTm in [1] was -0.89 °C; in [8], -0.13 °C. Besides, the Activity result is “Non-Toxic” with HEK293 [2] and 33.6% with HEK293 [9]. In addition, the K in series [3] is 1.62 10^3/M/s; in series [5], 5.8 10^-3/s; in series [10], 8.29 10^5/M/s; in series [11] it was 7.94 10^-3/s. Also, the half-maximal inhibitory concentration (IC50) in series [4] stood at 33.9 µM. Further, the inhibition entry in the series on HEK293 [6] is “inactive”. The Efficacy with HEK293 [7] turned out to be 92.1%. In addition, the equilibrium dissociation constant (Kd) in series [12] is 6.94 µM; in [13], over 200 µM.

For the molecule `CC(C)C[C@H](NC(=O)[C@@H]1CCCN1C(=O)OCc1ccccc1)C(=O)N[C@@H](CCC(=O)OC(C)(C)C)C(=O)N[C@H](C(=O)N1CCCC1)C(C)C` (Cbz-PLE(OtBu)V-Pyrrolidide), the ΔTm in [1] was 3.38 °C; in [8] it was -0.48 °C. Also, the Activity entry with HEK293 [2] was “Non-Toxic”; in the series with HEK293 [9] it was 14%. Besides, the K is 4.61 10^2/M/s in series [3] and 9.91 10^-4/s in series [5]. The IC50 in series [4] stood at 33.4 µM. The inhibition entry in the series on HEK293 [6] is “inactive”. For the same molecule, the Efficacy in the series on HEK293 [7] amounted to 96.9%. For the same molecule, the equilibrium dissociation constant (Kd) in series [12] was 189 µM.

These data come from ChEMBL document CHEMBL4699573, “Design, Synthesis, and Pharmacological Evaluation of Analogues Derived from the PLEV Tetrapeptide as Protein-Protein Interaction Modulators of Voltage-Gated Sodium Channel 1.6” (J Med Chem, 2020).
